# Source: ChEMBL document CHEMBL1149770, “Synthesis and antimicrobial studies of novel dichlorofluorophenyl containing aminotriazolothiadiazines” (2008)
# Tests used:
# Escherichia coli = assay: Antibacterial activity against Escherichia coli ATCC 25922 after 24 hrs by broth dilution technique; assay type: functional; conditions: ATCC 25922, 24 h
# Summary of the method: (§1)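 MIC by broth dilution in nutrient broth with logarithmic serial twofold dilutions of compound. Inoculum approx. 5×10^5 c.f.u actively dividing bacteria. Incubated 24 h at 37 °C, growth monitored visually and spectrophotometrically. MIC taken as the lowest concentration (highest dilution) arresting growth. Ciprofloxacin reference.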
# Candida albicans [1] = assay: Antifungal activity against Candida albicans after 48 hrs […]; assay type: functional
# Staphylococcus aureus [2] = assay: Antibacterial activity against Staphylococcus aureus ATCC 25923 after 24 hrs by broth dilution technique; assay type: functional; conditions: ATCC 25923, 24 h; summary of the method: as §1
# Klebsiella pneumoniae [3] = assay: Antibacterial activity against Klebsiella pneumoniae after 24 hrs by broth dilution technique; assay type: functional; summary of the method: as §1
# [4] = test system: Trichophyton mentagrophytes; assay: Antifungal activity against Trichophyton mentagrophytes after 48 hrs […]; assay type: functional
# Aspergillus flavus [5] = assay: Antifungal activity against Aspergillus flavus after 48 hrs […]; assay type: functional
# Aspergillus fumigatus [6] = assay: Antifungal activity against Aspergillus fumigatus after 48 hrs […]; assay type: functional
# Pseudomonas aeruginosa [7] = assay: Antibacterial activity against Pseudomonas aeruginosa ATCC 27853 after 24 hrs by broth dilution technique; assay type: functional; conditions: ATCC 27853, 24 h; summary of the method: as §1
# Talaromyces marneffei [8] = assay: Antifungal activity against Penicillium marneffei after 48 hrs […]; assay type: functional
# [9] = test system: Trichophyton mentagrophytes; assay: Antifungal activity against Trichophyton mentagrophytes assessed as inhibition zone diameter […] by agar dilution method; assay type: functional
# Summary of the method: (§2)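 Compounds in DMSO placed in punched wells on Sabouraud agar (peptone, glucose, agar, pH 5.7) lawned with saline spore suspension. Plates pre-dried 1 h at 37 °C. Controls in triplicate, incubation at 37 °C for 3-4 days, then inhibition zone diameter read in mm. Amphotericin B reference.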
# Klebsiella pneumoniae [10] = assay: Antibacterial activity against Klebsiella pneumoniae assessed as inhibition zone diameter after 24 hrs […]; assay type: functional
# Summary of the method: (§3)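 Disc diffusion on nutrient agar. Inoculum 1-2 × 10^7 c.f.u/ml (0.5 McFarland) spread over the plate surface. Sterile 6.25 mm filter-paper discs soaked in a known concentration of compound. Solvent and growth controls included. Plates incubated inverted 24 h at 37 °C, then inhibition zone diameter measured in mm. Ciprofloxacin reference.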
# Aspergillus fumigatus [11] = assay: Antifungal activity against Aspergillus fumigatus assessed as inhibition zone diameter […] by agar dilution method; assay type: functional; summary of the method: as §2
# Pseudomonas aeruginosa [12] = assay: Antibacterial activity against Pseudomonas aeruginosa ATCC 27853 assessed as inhibition zone diameter after 24 hrs […]; assay type: functional; summary of the method: as §3
# Talaromyces marneffei [13] = assay: Antifungal activity against Penicillium marneffei assessed as inhibition zone diameter […] by agar dilution method; assay type: functional; summary of the method: as §2
# Streptococcus pyogenes [14] = assay: Antibacterial activity against Streptococcus pyogenes after 24 hrs by broth dilution technique; assay type: functional; summary of the method: as §1
# Streptococcus pyogenes [15] = assay: Antibacterial activity against Streptococcus pyogenes assessed as inhibition zone diameter after 24 hrs by disc diffusion method
# Candida albicans [16] = assay: Antifungal activity against Candida albicans assessed as inhibition zone diameter […] by agar dilution method; assay type: functional; summary of the method: as §2
# Staphylococcus aureus [17] = assay: Antibacterial activity against Staphylococcus aureus ATCC 25923 assessed as inhibition zone diameter after 24 hrs […]; assay type: functional; summary of the method: as §3
# Aspergillus flavus [18] = assay: Antifungal activity against Aspergillus flavus assessed as inhibition zone diameter […] by agar dilution method; assay type: functional; summary of the method: as §2
SMILES,MIC (Escherichia coli),MIC (Candida albicans [1]),MIC (Staphylococcus aureus [2]),MIC (Klebsiella pneumoniae [3]),MIC [4],MIC (Aspergillus flavus [5]),MIC (Aspergillus fumigatus [6]),MIC (Pseudomonas aeruginosa [7]),MIC (Talaromyces marneffei [8]),inhibition zone (IZ) [9],inhibition zone (IZ) (Klebsiella pneumoniae [10]),inhibition zone (IZ) (Aspergillus fumigatus [11]),inhibition zone (IZ) (Pseudomonas aeruginosa [12]),inhibition zone (IZ) (Talaromyces marneffei [13]),MIC (Streptococcus pyogenes [14]),inhibition zone (IZ) (Streptococcus pyogenes [15]),inhibition zone (IZ) (Candida albicans [16]),inhibition zone (IZ) (Staphylococcus aureus [17]),inhibition zone (IZ) (Aspergillus flavus [18])
CCOc1ccc(NC(=O)CSc2nnc(-c3cc(F)c(Cl)cc3Cl)n2N)cc1,> 100 µg/mL,> 100 µg/mL,> 100 µg/mL,> 100 µg/mL,> 100 µg/mL,> 100 µg/mL,> 100 µg/mL,> 100 µg/mL,> 100 µg/mL,,,,,,,,,,
Nn1c(SCC(=O)Nc2cccc(Cl)c2Cl)nnc1-c1cc(F)c(Cl)cc1Cl,> 100 µg/mL,> 100 µg/mL,> 100 µg/mL,> 100 µg/mL,> 100 µg/mL,> 100 µg/mL,> 100 µg/mL,> 100 µg/mL,> 100 µg/mL,,,,,,,,,,
Cc1cccc(C)c1NC(=O)CSc1nnc(-c2cc(F)c(Cl)cc2Cl)n1N,> 100 µg/mL,> 100 µg/mL,> 100 µg/mL,> 100 µg/mL,> 100 µg/mL,> 100 µg/mL,> 100 µg/mL,> 100 µg/mL,> 100 µg/mL,,,,,,,,,,
Fc1cc(-c2nnc3n2N=C(Nc2cccc(Cl)c2Cl)CS3)c(Cl)cc1Cl,12.5 µg/mL,> 100 µg/mL,> 100 µg/mL,12.5 µg/mL,25 µg/mL,> 100 µg/mL,12.5 µg/mL,12.5 µg/mL,12.5 µg/mL,8 mm,14 mm,11 mm,17 mm,12 mm,,,,,
Fc1cc(-c2nnc3n2N=C(Nc2c(Cl)cccc2Cl)CS3)c(Cl)cc1Cl,25 µg/mL,6.25 µg/mL,> 100 µg/mL,> 100 µg/mL,12.5 µg/mL,> 100 µg/mL,25 µg/mL,> 100 µg/mL,25 µg/mL,12 mm,,10 mm,,10 mm,12.5 µg/mL,15 mm,18 mm,,
Cc1cccc(NC2=Nn3c(nnc3-c3cc(F)c(Cl)cc3Cl)SC2)c1C,12.5 µg/mL,25 µg/mL,6.25 µg/mL,6.25 µg/mL,> 100 µg/mL,> 100 µg/mL,12.5 µg/mL,25 µg/mL,6.25 µg/mL,,19 mm,16 mm,12 mm,18 mm,25 µg/mL,10 mm,10 mm,25 mm,
Cc1cc(C)c(NC(=O)CSc2nnc(-c3cc(F)c(Cl)cc3Cl)n2N)c(C)c1,> 100 µg/mL,12.5 µg/mL,> 100 µg/mL,> 100 µg/mL,6.25 µg/mL,6.25 µg/mL,12.5 µg/mL,> 100 µg/mL,12.5 µg/mL,17 mm,,15 mm,,13 mm,,,11 mm,,23 mm
Nn1c(SCC(=O)Nc2ccc(Cl)cc2Cl)nnc1-c1cc(F)c(Cl)cc1Cl,> 100 µg/mL,> 100 µg/mL,> 100 µg/mL,> 100 µg/mL,> 100 µg/mL,> 100 µg/mL,> 100 µg/mL,> 100 µg/mL,> 100 µg/mL,,,,,,,,,,
Cc1cc(C)c(NC2=Nn3c(nnc3-c3cc(F)c(Cl)cc3Cl)SC2)c(C)c1,12.5 µg/mL,12.5 µg/mL,6.25 µg/mL,25 µg/mL,12.5 µg/mL,> 100 µg/mL,> 100 µg/mL,25 µg/mL,12.5 µg/mL,14 mm,8 mm,,16 mm,11 mm,12.5 µg/mL,15 mm,13 mm,23 mm,
COc1ccc(NC(=O)CSc2nnc(-c3cc(F)c(Cl)cc3Cl)n2N)cc1,6.25 µg/mL,> 100 µg/mL,6.25 µg/mL,6.25 µg/mL,> 100 µg/mL,> 100 µg/mL,> 100 µg/mL,6.25 µg/mL,> 100 µg/mL,,21 mm,,32 mm,,6.25 µg/mL,23 mm,,24 mm,
Fc1ccc(NC2=Nn3c(nnc3-c3cc(F)c(Cl)cc3Cl)SC2)cc1,6.25 µg/mL,12.5 µg/mL,12.5 µg/mL,12.5 µg/mL,6.25 µg/mL,> 100 µg/mL,25 µg/mL,12.5 µg/mL,6.25 µg/mL,18 mm,16 mm,6 mm,24 mm,19 mm,6.25 µg/mL,22 mm,14 mm,15 mm,
Fc1ccc(NC2=Nn3c(nnc3-c3cc(F)c(Cl)cc3Cl)SC2)cc1Cl,6.25 µg/mL,> 100 µg/mL,> 100 µg/mL,12.5 µg/mL,25 µg/mL,> 100 µg/mL,> 100 µg/mL,12.5 µg/mL,12.5 µg/mL,10 mm,11 mm,,20 mm,16 mm,6.25 µg/mL,18 mm,,,
C[C@@H]1[C@H](O)[C@@H](C)/C=C/C=C/C=C/C=C/C=C/C=C/C=C/[C@H](O[C@@H]2O[C@H](C)[C@@H](O)[C@H](N)[C@@H]2O)C[C@@H]2O[C@](O)(C[C@@H](O)C[C@@H](O)[C@H](O)CC[C@@H](O)C[C@@H](O)CC(=O)O[C@H]1C)C[C@H](O)[C@H]2C(=O)O [AMPHOTERICIN B],,6.25 µg/mL,,,6.25 µg/mL,6.25 µg/mL,6.25 µg/mL,,6.25 µg/mL,19 mm,,22 mm,,23 mm,,,20 mm,,25 mm
O=C(O)c1cn(C2CC2)c2cc(N3CCNCC3)c(F)cc2c1=O [CIPROFLOXACIN],,,,6.25 µg/mL,,,,,,,22 mm,,33 mm,,6.25 µg/mL,25 mm,,25 mm,
